Only some compounds are listed: those with a hit (about 5.4% of all), similar ones and a draw of the others.
Mdm2-MdmX inh = inhibitors of human Mdm2/MdmX interaction; O15151+Q00987; SaOS-2 split-luciferase Mdm2/MdmX complementation, luminescence; inhibition, % at 8 µM; 330,000 compounds, 3% hits;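 active = inhibition of at least 50% at 8 µM in the primary screen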
Target sequence (O15151 whole entry, looked up): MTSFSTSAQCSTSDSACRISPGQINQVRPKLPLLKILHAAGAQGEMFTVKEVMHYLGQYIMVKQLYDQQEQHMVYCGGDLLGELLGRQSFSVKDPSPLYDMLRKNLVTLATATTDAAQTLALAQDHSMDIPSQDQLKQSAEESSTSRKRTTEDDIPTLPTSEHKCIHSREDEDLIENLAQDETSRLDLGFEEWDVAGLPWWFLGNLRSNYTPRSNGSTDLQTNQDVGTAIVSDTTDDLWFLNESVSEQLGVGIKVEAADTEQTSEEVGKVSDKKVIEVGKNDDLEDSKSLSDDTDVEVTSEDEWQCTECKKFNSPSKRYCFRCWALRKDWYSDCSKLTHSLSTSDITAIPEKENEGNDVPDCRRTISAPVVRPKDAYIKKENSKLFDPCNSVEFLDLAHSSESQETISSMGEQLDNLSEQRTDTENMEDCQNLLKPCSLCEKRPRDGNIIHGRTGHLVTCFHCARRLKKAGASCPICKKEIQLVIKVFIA
Target sequence (Q00987 whole entry, looked up): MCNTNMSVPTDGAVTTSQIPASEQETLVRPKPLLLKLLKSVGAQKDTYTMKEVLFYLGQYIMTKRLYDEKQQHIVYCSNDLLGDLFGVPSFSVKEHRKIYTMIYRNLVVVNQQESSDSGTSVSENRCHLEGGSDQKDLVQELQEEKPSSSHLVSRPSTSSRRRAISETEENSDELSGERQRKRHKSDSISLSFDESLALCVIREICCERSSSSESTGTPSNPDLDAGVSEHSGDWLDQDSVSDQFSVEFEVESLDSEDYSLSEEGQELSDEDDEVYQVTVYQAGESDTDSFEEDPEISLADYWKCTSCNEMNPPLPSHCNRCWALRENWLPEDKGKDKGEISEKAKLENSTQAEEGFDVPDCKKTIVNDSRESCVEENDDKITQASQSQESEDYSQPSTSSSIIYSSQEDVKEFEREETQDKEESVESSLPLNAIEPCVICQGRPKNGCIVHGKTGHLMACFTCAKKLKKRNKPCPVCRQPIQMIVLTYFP
T cruzi repl = blocks replication of Trypanosoma cruzi; T. cruzi beta-gal in NIH3T3, luminescence, 90 h; inhibition, % (concentration not given with the values); 300,000 compounds, 1.4% hits;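 active = mean inhibition across valid replicates above about 55%, limit read from the data; inconclusive = mean below that limit but half or more replicates reach it; inactive = mean below it, under half of replicates reach it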;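 also: signal also drops with host cell toxicity which is not excluded here; higher percent means less beta-gal luminescence so fewer parasites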
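Test system: β-gal T. cruzi (Tulahuen C4) inside NIH/3T3 cells / Quantity: 5,000 cells/well / Measured by: luminescence from GalScreen with 0.05% NP40, read after 60 min / Medium: DMEM plus 2% FBS / Measure: parasite load inhibition, % / Reagent: Tulahuen C4 trypomastigotes, 5000/well / Schedule: co-culture of at least 90 h after 3 h attachment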
CSC inhib = cancer stem cell inhibition; inhibition, % at 7.5 µM; cancer stem cell-like cells viability, luminescence; 300,000 compounds, 1.1% hits; AID 2717; in the data active = inhibition above about 75%; inconclusive = no clear call, values can overlap the other calls; tested in HMLE shEcad cells
aSyn 5UTR inh = 5' untranslated region of α-synuclein, MLPCN primary screen | alpha-synuclein 5'UTR reporter, inhibitor activity | inhibition, % (tested at 7.5 µM) | 300,000 compounds, 0.82% hits | AID 1813; in the data active = inhibition above about 60%; inconclusive = no clear call, values can overlap the other calls;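 also: H4 neuroglioblastoma cells stably carrying SNCA 5'UTR luciferase fusion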
SKKanGAS inh = inhibitors of SKKanGAS S. pyogenes growth in kanamycin (SK-promoter or general growth effect); BacTiter-Glo, 6 h; inhibition, % at 7.5 µM; 300,000 compounds, 1.3% hits;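 active = mean replicate score, as percent of positive control median, at least 50; inconclusive = mean below 50 but one replicate at or above 50; inactive = mean and every replicate below 50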;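 also: strain carries kanamycin resistance gene driven by streptokinase promoter and grows in 40 µg/ml kanamycin; loss of luminescence reflects streptokinase promoter inhibition or plain growth inhibition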
A number is an active result.

Results for Cn1c(SCC(=O)Nc2ncc(C(F)(F)F)cc2Cl)nnc1-c1ccc(Cl)cc1 ?
Mdm2-MdmX inh: inactive; T cruzi repl: inactive; CSC inhib: inactive; aSyn 5UTR inh: inactive; SKKanGAS inh: inactive

How did Oc1c(Br)cc(Br)cc1/C=N/c1nc2c(s1)CCCC2 do in these assays?
Mdm2-MdmX inh: inactive; T cruzi repl: inactive; CSC inhib: inactive; aSyn 5UTR inh: inactive; SKKanGAS inh: 51

Results for Cc1ccc2nc(-c3ccc(NS(=O)(=O)c4ccc(F)c(F)c4)cc3)sc2c1 ?
T cruzi repl: inactive; CSC inhib: 103; aSyn 5UTR inh: inactive; SKKanGAS inh: 76

What do the screens show for `Cc1cc(-c2ccc(C)c(S(=O)(=O)NCC3CCN(Cc4cccc(F)c4)CC3)c2)on1`?
Mdm2-MdmX inh: inactive; T cruzi repl: inactive; CSC inhib: inactive; aSyn 5UTR inh: inactive; SKKanGAS inh: inactive

What do the screens show for `CCOc1ccc2nc(C)cc(Nc3ccc4c(c3)OCCO4)c2c1`?
Mdm2-MdmX inh: inactive; T cruzi repl: inactive; CSC inhib: inactive; aSyn 5UTR inh: inactive; SKKanGAS inh: inactive

What do the screens show for `COC(=O)c1cc2ccsc2n1CC(=O)Nc1ccc(N(C)C)cc1`?
Mdm2-MdmX inh: inactive; T cruzi repl: 54.9; CSC inhib: inactive; aSyn 5UTR inh: inactive; SKKanGAS inh: inactive

What do the screens show for `O=[N+]([O-])c1cccc(NC(=S)Nc2nc(-c3ccc(Cl)cc3Cl)cs2)c1`?
T cruzi repl: inactive; CSC inhib: 93.0; aSyn 5UTR inh: 72.6; SKKanGAS inh: inconclusive

How did CCOc1ccc(NC(=O)CSc2ccc(-c3ccccn3)nn2)cc1 do in these assays?
Mdm2-MdmX inh: inactive; T cruzi repl: inactive; CSC inhib: inactive; aSyn 5UTR inh: inactive; SKKanGAS inh: inactive

Results for CCC(C)NCCOCCOc1ccc(Cl)c(C)c1C (centres undefined) ?
Mdm2-MdmX inh: inactive; T cruzi repl: 59; CSC inhib: inactive; aSyn 5UTR inh: inactive; SKKanGAS inh: inactive

What do the screens show for `CCNC(=O)NC(=O)C(C)Sc1nc2ccccc2n1CC(C)C` (centres undefined)?
Mdm2-MdmX inh: inactive; T cruzi repl: inactive; CSC inhib: inactive; aSyn 5UTR inh: inactive; SKKanGAS inh: inactive

How did CCC1(c2ccc(Cl)cc2)NC(=O)N(CC(=O)NC2CCCCCC2)C1=O (centres undefined) do in these assays?
Mdm2-MdmX inh: inactive

How did CCCCN(CCCC)c1cc(C)nc(-c2ccccc2O)n1 do in these assays?
Mdm2-MdmX inh: inactive; T cruzi repl: inactive; CSC inhib: inactive; aSyn 5UTR inh: inactive; SKKanGAS inh: 54

How did Cc1ccc(NS(=O)(=O)c2ccc(NC(=O)c3ccccc3C(=O)O)cc2)c(C)c1 do in these assays?
Mdm2-MdmX inh: inactive; T cruzi repl: 64; CSC inhib: inactive; aSyn 5UTR inh: inactive; SKKanGAS inh: inactive

Results for CCOc1cc(CNc2ccc3c(c2)OCCO3)cc(Br)c1OCC(N)=O ?
Mdm2-MdmX inh: inactive; T cruzi repl: inactive; CSC inhib: inactive; aSyn 5UTR inh: inactive; SKKanGAS inh: inactive

How did CC(C)COC(=O)/C(C#N)=C/c1cn(Cc2ccccc2)c2ccccc12 do in these assays?
T cruzi repl: inactive; CSC inhib: inactive; aSyn 5UTR inh: 79.5; SKKanGAS inh: inactive

How did CCC1(C)Cc2c(sc3nc(SC)n(Cc4ccccc4)c(=O)c23)CO1 (centres undefined) do in these assays?
Mdm2-MdmX inh: inactive; T cruzi repl: inactive; CSC inhib: 95.8; aSyn 5UTR inh: inactive; SKKanGAS inh: inactive

How did CCc1cc2c(=O)oc(-c3ccc(Br)cc3)nc2s1 do in these assays?
Mdm2-MdmX inh: inactive; T cruzi repl: inactive; aSyn 5UTR inh: inactive; SKKanGAS inh: inactive

What do the screens show for `CCCCCCN1C=CC(=C2C(=O)c3ccccc3C2=O)C=C1`?
Mdm2-MdmX inh: inactive; T cruzi repl: inactive; CSC inhib: inactive; aSyn 5UTR inh: 107; SKKanGAS inh: inactive

How did FC(F)(F)c1cnc(Sc2nc3nccc(-c4ccc(Cl)cc4)n3n2)c(Cl)c1 do in these assays?
Mdm2-MdmX inh: inactive; T cruzi repl: 55; CSC inhib: inactive; aSyn 5UTR inh: inactive; SKKanGAS inh: inactive

Results for COc1ccc(Oc2c(C=O)c3ccccc3n2C)cc1 ?
Mdm2-MdmX inh: inactive; T cruzi repl: inactive; CSC inhib: inactive; aSyn 5UTR inh: inactive; SKKanGAS inh: inactive

What do the screens show for `COc1ccccc1-c1sc2ccccc2c1-c1ccc(O)cc1`?
Mdm2-MdmX inh: inactive

Results for CCN(CC(=O)Nc1c(F)cccc1F)C(=O)c1ccc2c(c1)OCCO2 ?
Mdm2-MdmX inh: inactive; T cruzi repl: inactive; CSC inhib: inactive; aSyn 5UTR inh: inactive; SKKanGAS inh: inactive

What do the screens show for `COc1ccc(C(=O)OCC[N+]2(C)CCOCC2)cc1`?
Mdm2-MdmX inh: inactive; T cruzi repl: inactive; CSC inhib: inactive; aSyn 5UTR inh: inactive; SKKanGAS inh: inactive

What do the screens show for `CCOc1ccc(-c2n[nH]c(C)c2Oc2ccccc2OC)c(O)c1`?
Mdm2-MdmX inh: inactive; T cruzi repl: inactive; CSC inhib: inactive; aSyn 5UTR inh: inactive; SKKanGAS inh: inactive

What do the screens show for `CC(C)c1ccccc1NC(=O)COC(=O)CCN1C(=O)/C(=C\C=C\c2ccccc2)SC1=S`?
Mdm2-MdmX inh: inactive; T cruzi repl: inactive; CSC inhib: inactive; aSyn 5UTR inh: 73; SKKanGAS inh: inactive

How did O=C(COC(=O)COc1cccc(Br)c1)Nc1ccc(F)cc1F do in these assays?
Mdm2-MdmX inh: inactive

What do the screens show for `COc1ccc(N2CCN(S(=O)(=O)CCNC(=O)Cc3ccc([N+](=O)[O-])cc3)CC2)cc1`?
Mdm2-MdmX inh: inactive; T cruzi repl: inactive; CSC inhib: inactive; aSyn 5UTR inh: 65.3; SKKanGAS inh: inactive

Results for Cc1ccc(S(=O)(=O)NCC(=O)N2CCN(c3ccc(F)cc3)CC2)cc1 ?
Mdm2-MdmX inh: inactive; T cruzi repl: inactive; CSC inhib: inactive; aSyn 5UTR inh: inactive; SKKanGAS inh: inactive

How did COc1cccc(-c2nc(NCc3ccco3)c3ccccc3n2)c1O do in these assays?
Mdm2-MdmX inh: inactive; T cruzi repl: inactive; CSC inhib: inactive; aSyn 5UTR inh: inactive; SKKanGAS inh: inactive

Results for N=c1c2c(n(Cc3ccc(Br)cc3)c3c1CCC3)CCCC2 ?
Mdm2-MdmX inh: inactive; T cruzi repl: 67; CSC inhib: inactive; aSyn 5UTR inh: inconclusive; SKKanGAS inh: inactive

How did O=C(CNc1cccc([N+](=O)[O-])c1)N/N=C/c1ccc([N+](=O)[O-])o1 do in these assays?
Mdm2-MdmX inh: inactive; T cruzi repl: 67.7; CSC inhib: inactive; aSyn 5UTR inh: inactive; SKKanGAS inh: inactive

What do the screens show for `O=C(c1cc(COc2cccc3cnccc23)on1)N1CCC(c2ccccc2Cl)C1` (centres undefined)?
Mdm2-MdmX inh: inactive; T cruzi repl: 63; CSC inhib: inactive; aSyn 5UTR inh: inactive; SKKanGAS inh: inactive

How did C=CCc1cccc(/C=N/NC(=O)CCCNc2ccc(C)cc2)c1O do in these assays?
T cruzi repl: inactive; CSC inhib: inactive; aSyn 5UTR inh: inactive; SKKanGAS inh: inactive

What do the screens show for `CN(Cc1ccc(Cl)cc1Cl)C(=O)c1cccc(S(=O)(=O)N2CCN(c3ccccc3)CC2)c1`?
Mdm2-MdmX inh: inactive; T cruzi repl: 60; CSC inhib: inactive; aSyn 5UTR inh: inactive; SKKanGAS inh: inactive
